High-throughput results as filed in PubChem BioAssay.
aDG glyco up: increases alpha dystroglycan glycosylation | Pro5-aDG cells, alpha-DG glycosylation AlphaScreen (IIH6); 0% Pro5, 100% B10-LARGE cell signal | activation, % at 10 µM | hit rate 0.22% among 360,000 | AID 624168;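 active means activation of at least 8% versus controls, or a plate z-score of at least 8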;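 further: Pro5 are CHO cells carrying HIG-tagged alpha-DG that lacks glycosylation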
ADAM17 inh: ADAM17 inhibition, QFRET primary screen | P78536 | recombinant ADAM17, EDANS/DABCYL FRET peptide cleavage | inhibition, % at 6.95 µM | hit rate 0.83% among 370,000 | AID 720648;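 active means inhibition above the mean of compounds lying between control limits plus 3 SD, set per campaign, cut at about 8.5% in these data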;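 further: 0% = DMSO-only wells as the low control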
Target sequence (P78536 215-824 limits assumed): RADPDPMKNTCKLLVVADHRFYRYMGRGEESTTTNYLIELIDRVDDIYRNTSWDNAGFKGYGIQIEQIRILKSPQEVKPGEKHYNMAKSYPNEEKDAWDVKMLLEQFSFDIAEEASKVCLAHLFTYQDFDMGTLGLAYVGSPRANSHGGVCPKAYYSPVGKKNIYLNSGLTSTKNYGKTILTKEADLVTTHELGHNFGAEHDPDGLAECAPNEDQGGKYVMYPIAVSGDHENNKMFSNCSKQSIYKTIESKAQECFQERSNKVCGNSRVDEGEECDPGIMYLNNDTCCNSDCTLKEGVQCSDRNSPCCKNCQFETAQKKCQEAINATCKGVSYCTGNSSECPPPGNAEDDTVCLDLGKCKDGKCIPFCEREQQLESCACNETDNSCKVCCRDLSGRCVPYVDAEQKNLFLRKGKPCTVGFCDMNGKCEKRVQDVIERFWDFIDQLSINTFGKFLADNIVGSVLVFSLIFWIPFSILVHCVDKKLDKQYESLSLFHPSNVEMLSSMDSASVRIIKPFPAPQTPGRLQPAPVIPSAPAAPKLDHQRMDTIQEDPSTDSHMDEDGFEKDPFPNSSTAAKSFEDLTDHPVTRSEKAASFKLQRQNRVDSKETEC
MPTP block: blocks calcium-induced mitochondrial swelling. AID 602449. inhibition, % at 10 µM. isolated mouse mitochondria, Ca2+ swelling absorbance, 30 min. hit rate 1.4% among 360,000;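 active means inhibition of 50% or more, scaled per plate between neutral and stimulator controls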;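 further: 0% = DMSO wells given calcium and 100% = 1 mM EGTA wells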
ADAM10 inh: ADAM10 inhibition, QFRET primary screen; O14672; recombinant ADAM10, EDANS/DABCYL FRET peptide cleavage, 3 h; inhibition, % at 7 µM; hit rate 0.62% among 370,000;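 active means inhibition above a per-campaign cutoff equal to the mean of compounds falling between control-based bounds plus 3 SD, cut at about 20% in these data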;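 further: 0% = DMSO wells while the 100% control is not disclosed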
V-ATPase pHluor: regulators of yeast V-ATPase proton transport; S. cerevisiae, pHLuorin cytosolic pH fluorescence; response, % at 10 µM; hit rate 0.37% among 350,000; AID 504577; in the data active means response mostly above about 7.3%, no sharp cut-off; inactive means mostly below about 5.4%; further: actives read high
Lipid droplet: hepatic lipid droplet formation modulation; AML12 mouse hepatocytes, oleate lipid droplets, BODIPY imaging; inhibition, % at 6.5 µM; hit rate 0.4% among 240,000;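 active means lipid droplet intensity inhibited by at least 50%, with more than 500 cells counted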
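Material – mouse AML12 hepatocyte cell line, fixed after treatment · Compound dosing – one dose, 6.5 µM compound · Times – compound with oleate, overnight · Measured by – Image-based BODIPY and DAPI two-channel analysis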
ADAM10 confirm: human ADAM10 inhibition, confirmation; inhibition, % at 6.95 µM; ADAM10 QFRET peptide cleavage, EDANS fluorescence; shares compounds with ADAM10 inh; hit rate 1% among 2,100;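 active means inhibition above about 20% chosen separately for each screening run, limit read from the data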;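 further: 0% = DMSO wells and 100% = marimastat wells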
ADAM17 ctr: counter-screen for ADAM10 exosite inhibitors: inhibitors of human ADAM17; shares compounds with ADAM10 inh; hit rate 0.5% among 2,100; AID 743214; ADAM17 QFRET peptide cleavage, EDANS fluorescence; inhibition, % at 6.95 µM;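 active means mean triplicate inhibition above the solvent-only control wells' mean plus 3 SD, cut at about 12% in these data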;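 further: 0% = DMSO wells and 100% = marimastat wells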
An asterisk follows results filed as active; . = not tested or not shown; ! = not active in a repeat. An excerpt weighted towards active compounds, which were near 3.1% of everything screened.

SMILES | aDG glyco up | ADAM17 inh | MPTP block | ADAM10 inh | V-ATPase pHluor | Lipid droplet | ADAM10 confirm | ADAM17 ctr
Cn1cc(CNCc2cnc3ccccn23)c(-c2ccc(Oc3ccccc3)cc2)n1 | 0.3 | -2.8 | 30.7 | -11.4 | . | 1.9 | . | .
O=C(Nc1ccc(C(O)(C(F)(F)F)C(F)(F)F)cc1)c1ccc(Cl)cc1 | . | 6.1 | . | 22.8* | . | . | 1.7 | 0.9
COc1ccc(N2CCN(c3ncnc4c3cnn4-c3ccc(C)cc3C)CC2)cc1 | 1.9 | -3.4 | 10.0 | 0.4 | 4.8 | 1.4 | . | .
O=C(Nc1ccc(F)cc1)c1ccc(S(=O)(=O)N2CCCC2)cc1 | -0.1 | -0.9 | 0.5 | 2.7 | 2.4 | 15.4 | . | .
CCOc1ccc(/C=N/NC(=O)Cc2csc(Nc3cccc(C(F)(F)F)c3)n2)c(OCC)c1 | 0.0 | 8.2 | 1.9 | 20.4* | -4.7 | . | 12.1 | 3.5
S=c1[nH]nc(-c2cc(-c3ccccc3)n[nH]2)n1N=Cc1cccc(Oc2ccccc2)c1 | . | 1.5 | . | 7.0 | . | . | . | .
Cc1ccc(OCC(O)Cn2c3ccccc3c3ccccc32)cc1 (stereo unspecified) | 0.2 | 7.3 | 8.5 | 20.6* | 0.2 | . | 17.5 | 7.0
COc1ccc(CCNS(=O)(=O)c2ccc3c(c2)CC(C)N3C(=O)C2CC2)cc1OC (stereo unspecified) | 0.1 | -4.6 | -0.4 | -5.3 | 2.5 | . | . | .
C=CCNC(=O)c1c(CSc2ccc(Cl)cc2)noc1C(=O)NCc1ccccc1 | 0.1 | 7.6 | 0.4 | 20.9* | 0.6 | . | 6.0 | 2.9
COC(=O)[C@]12C[C@H](CC(=O)NCc3ccccc3)C(=O)N(Cc3ccc(Cl)cc3Cl)C1=C[C@H](C(C)(C)C)O[C@@H]2C | . | 6.2 | . | 12.2 | . | . | . | .
CC(C(=O)Nc1ccc(OCc2ccccc2)cc1)N1CCCC1 (stereo unspecified) | 0.5 | -5.5 | 0.5 | -2.7 | -2.6 | 4.4 | . | .
COc1ccc(-c2nn(-c3ccccc3)cc2C(=O)Nc2cccc(S(=O)(=O)NC3=NCCC3)c2)cc1 | -0.4 | 2.4 | 1.0 | 23.9* | -3.2 | . | 7.4 | 1.4
CO[C@H]([C@H](C)/C=C/N(C)C=O)[C@@H](C)C(=O)CC[C@H](C)[C@H](O)[C@H](C)[C@H]1OC(=O)/C=C/C(C)=C/C[C@H](O)C[C@@H]2C=CC[C@@H](C[C@H](OC)C(C)(O)[C@@H](OC)C[C@@H](OC)[C@@H]1C)O2 (stereo partly specified) | . | -2.0 | . | 6.5 | . | . | . | .
C/C(=N\Nc1ccc(S(=O)(=O)Nc2ccccc2)cc1[N+](=O)[O-])c1ccncc1 | . | -2.0 | . | -1.2 | . | -48.6 | . | .
OC(c1ccccc1)(c1ccccc1)C1CCN(CCCNc2cccc(Br)c2)CC1 | . | -2.3 | . | -3.3 | . | . | . | .
COc1ccc(NC(=O)CN(C)C(=O)c2sc3ccccc3c2Cl)cc1 | 0.0 | 1.5 | -1.1 | 5.6 | 0.6 | . | . | .
COc1ccc([C@@H]2[C@@H]3C(=O)N(C(C)(C)C)C(=O)[C@@H]3[C@]3(Cc4ccc(Cl)cc4)C(=O)N(c4ccc(OC)cc4)C(=O)N23)cc1 | -0.2 | 7.0 | 39.7 | 20.8* | 2.0 | . | 4.9 | 1.1
N#Cc1c(NC(=O)CSc2n[nH]c(N)n2)oc(-c2ccccc2)c1-c1ccccc1 | -0.1 | 6.9 | 0.6 | 20.0* | -2.5 | 11.9 | 4.3 | 2.5
COc1cccc(CNn2c(-c3cccc(C)c3)nc3ccccc3c2=O)c1 | 0.2 | 8.3 | 2.6 | 26.8* | 0.8 | -2.3 | 0.2 | 0.7
CC(C)CNC(=S)NC1CC2CCCC(C1)N2Cc1ccco1 (stereo unspecified) | -0.1 | -1.8 | 2.4 | -3.3 | 11.0 | . | . | .
CC(=O)[C@H]1CC[C@H]2[C@@H]3CCC4=CC(=O)CC[C@]4(C)[C@H]3CC[C@]12C | 0.1 | 7.4 | . | 21.0*! | -0.9 | -5.4 | 4.0 | 1.5
CCCCCCCCNS(=O)(=O)CC1NCc2ccccc21 (stereo unspecified) | . | -2.6 | . | -2.2 | . | . | . | .
COc1ccc(Cl)cc1NC(=O)CN(C)C(=O)c1sc2ccccc2c1Cl | 0.5 | 6.6 | 1.5 | 23.5* | -0.3 | . | 9.0 | 2.7
Cc1cc(-c2ccc(C)c(S(=O)(=O)NCCCN3CCN(c4ccccc4)CC3)c2)on1 | 1.4 | -1.1 | 3.2 | 7.2 | 0.4 | -33.9 | . | .
